Experimental data from article PMC5709104 (Haematologica, 2017).
Entries after “also recorded” stand apart in the source; their conditions may differ.

What was measured:
AXL [1] = details: cited from earlier work
[2] = system: refractory or relapse AML; details: single agent; cited from earlier work
PLK1 = assay: Immunoblot analysis; format: cell-based; details: 50 nM or 100 nM, 24 hours, MOLM13 and MV4;11
Method in brief: (§1)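 MOLM13 and MV4;11 cells incubated 24 h with vehicle or varying doses of test compound, then lysed. Total protein separated by SDS-PAGE and immunoblotted, with infrared imaging detection. Densitometry ratios taken to tubulin loading control, or to the total protein for phospho-proteins.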

MOLM13 luc/gfp cells = assay: Human AML murine xenograft model; format: in vivo, NSG mice
Method in brief: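 MOLM13 cells lentivirally transduced with firefly luciferase/copGFP, injected into NSG mice. Control feed for one week, then control feed or feed containing 0.004% (~6 mg/kg daily; N=5 per group) or 0.013% (~20 mg/kg daily; N=9 control, N=10 treated) test compound. Leukemic burden by weekly IVIS imaging. Sternum (BM) and liver from moribund mice examined by H&E.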

MER = MER (Homo sapiens, UniProt Q12866); assay: Cell-based tyrosine kinase inhibition assay; details: recombinant kinase expressing Ba/F3 cells, 48 hr
CDK1 = assay: Immunoblot analysis; format: cell-based; details: 10 nM, 24 hours, MOLM13 and MV4;11
Method in brief: as §1

[3] = system: MOLM13 cells in co-culture with MSC; assay: In vitro co-culture system with MSC, viability by flow cytometry; format: cell-based, human; details: 50 nM, 72 hours
Method in brief: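 MOLM13 cells grown in monoculture or co-cultured with bone marrow-derived mesenchymal stromal cells (patient-derived, IRB-approved). Treated 72 h with vehicle or test compound. Viable cells measured by flow cytometry.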

AXL [4] = assay: Immunoblot analysis; format: cell-based; details: even at the lowest dose, 24 hours, MOLM13 and MV4;11
Method in brief: as §1

FLT3 phosphorylation = assay: Immunoblot analysis; format: cell-based; details: 10 nM
Method in brief: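 MOLM13 and MV4;11 cells exposed to vehicle or test compound, lysed, total protein resolved by SDS-PAGE, immunoblotted for FLT3 phosphorylation, with infrared imaging detection. Tubulin as loading control.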

p38 phosphorylation = assay: Immunoblot analysis; format: cell-based; details: 24 hours, MOLM13; due to reduction of total p38
Method in brief: as §1

HL60 cells = assay: Viable cell number and apoptosis by flow cytometry; format: cell-based; details: FLT3 WT HL60, data not shown
ERK phosphorylation = assay: Immunoblot analysis; format: cell-based; details: 10 nM, 24 hours, MOLM13
Method in brief: as §1

MV4;11 cells [5] = assay: Viable cell number and apoptosis by flow cytometry; format: cell-based; details: 10 nM, 48 hours
Method in brief: (§2)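 MV4;11 and OCI-AML3 cells incubated 48 h with vehicle (0.1% DMSO) or varying doses of test compound. Viable cell number and apoptosis measured by flow cytometry.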

MOLM13 cells [6] = assay: Viable cell number and apoptosis by flow cytometry; format: cell-based, human
Method in brief: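 Viable cell number and apoptosis in MOLM13 cells measured by flow cytometry. Single-agent runs used vehicle (0.1% DMSO) or varying doses of test compound for 48 h or 72 h. Combination runs used vehicle (0.2% DMSO), 1 μM cytarabine, test compound (10 or 50 nM) or both, for 48 h. Student's t-test against cytarabine-treated cells.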

CCNB1 mRNA = assay: qRT-PCR gene expression analysis; format: cell-based; details: 10 nM, 24 hours, MOLM13 and MV4;11
Method in brief: (§3)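 MOLM13 and MV4;11 cells incubated 24 h with vehicle or varying doses of test compound. Total RNA extracted and reverse transcribed. PLK-1, CDK1 and CCNB1 transcripts quantified by TaqMan qRT-PCR and normalized to B2M.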

OCI-AML3 cells = assay: Viable cell number and apoptosis by flow cytometry; format: cell-based; details: varying doses, 48 hours, OCI-AML3 (FLT3 WT)
Method in brief: as §2

OCI-AML3 = assay: Reverse phase protein analysis; format: cell-based; details: RPPA, 24 hours, FLT3 WT OCI-AML3
MOLM13 cells [7] = assay: DNA synthesis and cell cycle assay; format: cell-based, human; details: 24 hours
Method in brief: (§4)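 MOLM13 and MV4;11 cells exposed to vehicle or varying doses of test compound for 24 h. Cell cycle status assessed by FX Cycle Violet DNA staining and DNA synthesis by EdU incorporation (Click-It EdU kit), both read by flow cytometry. Student's t-test against vehicle-treated cells.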

FLT3 = FLT3 (Homo sapiens, UniProt P36888); assay: Cell-based tyrosine kinase inhibition assay; details: recombinant kinase expressing Ba/F3 cells, 48 hr
AXL mRNA = assay: qRT-PCR gene expression analysis; format: cell-based; details: 24 hours
HL60 = assay: Reverse phase protein analysis; format: cell-based; details: RPPA, 24 hours, FLT3 WT HL60
MCL-1 = assay: Immunoblot analysis; format: cell-based; details: 24 hours
Method in brief: as §1

[8] = system: MOLM13, MV4:11, OCI-AML3, and HL60 cells; assay: Trypan blue staining of cells collected for RPPA; format: cell-based; details: all other cases (vehicle or ONO-7475, 24 hours; MOLM13, MV4:11, OCI-AML3, HL60)
Cyclin B1 = assay: Immunoblot analysis; format: cell-based; details: 10 nM, 24 hours, MOLM13 and MV4;11
Method in brief: as §1

RB phosphorylation = assay: Immunoblot analysis; format: cell-based; details: even at the lowest dose, 24 hours, MOLM13 and MV4;11
Method in brief: as §1

MOLM13 cells [9] = assay: Reverse phase protein analysis; format: cell-based, human; details: RPPA, 10 nM, 50 nM or 100 nM, 24 hours, at least 2-fold
MOLM13 p53 shRNA cells = assay: Viability and apoptosis by flow cytometry, p53 knockdown cells; format: cell-based, human; details: 10 nM, 48 hours
Method in brief: (§5)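 MOLM13 cells carrying control shRNA (GFP target) or p53 shRNA incubated 48 h with varying doses of test compound. Viability and apoptosis measured by flow cytometry. p53 knockdown checked by immunoblot densitometry against tubulin. Student's t-test against GFP control.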

CDK1 mRNA = assay: qRT-PCR gene expression analysis; format: cell-based; details: 10 nM, 24 hours, MOLM13 and MV4;11
Method in brief: as §3

PLK-1 mRNA = assay: qRT-PCR gene expression analysis; format: cell-based; details: 24 hours; for reduction of PLK-1 mRNA relative to B2M: MOLM13
Method in brief: as §3

phosphorylation of S6 = assay: Immunoblot analysis; format: cell-based; details: 24 hours, MOLM13
Method in brief: as §1

MV4;11 cells [10] = assay: DNA synthesis and cell cycle assay; format: cell-based; details: 24 hours
Method in brief: as §4

[11] = system: MOLM13 control shRNA (GFP) cells; assay: Viability and apoptosis by flow cytometry, control shRNA cells; format: cell-based, human; details: 10 nM, 48 hours
Method in brief: as §5

resistant cells = details: cited from earlier work

Chain of MER (Q12866 21-999): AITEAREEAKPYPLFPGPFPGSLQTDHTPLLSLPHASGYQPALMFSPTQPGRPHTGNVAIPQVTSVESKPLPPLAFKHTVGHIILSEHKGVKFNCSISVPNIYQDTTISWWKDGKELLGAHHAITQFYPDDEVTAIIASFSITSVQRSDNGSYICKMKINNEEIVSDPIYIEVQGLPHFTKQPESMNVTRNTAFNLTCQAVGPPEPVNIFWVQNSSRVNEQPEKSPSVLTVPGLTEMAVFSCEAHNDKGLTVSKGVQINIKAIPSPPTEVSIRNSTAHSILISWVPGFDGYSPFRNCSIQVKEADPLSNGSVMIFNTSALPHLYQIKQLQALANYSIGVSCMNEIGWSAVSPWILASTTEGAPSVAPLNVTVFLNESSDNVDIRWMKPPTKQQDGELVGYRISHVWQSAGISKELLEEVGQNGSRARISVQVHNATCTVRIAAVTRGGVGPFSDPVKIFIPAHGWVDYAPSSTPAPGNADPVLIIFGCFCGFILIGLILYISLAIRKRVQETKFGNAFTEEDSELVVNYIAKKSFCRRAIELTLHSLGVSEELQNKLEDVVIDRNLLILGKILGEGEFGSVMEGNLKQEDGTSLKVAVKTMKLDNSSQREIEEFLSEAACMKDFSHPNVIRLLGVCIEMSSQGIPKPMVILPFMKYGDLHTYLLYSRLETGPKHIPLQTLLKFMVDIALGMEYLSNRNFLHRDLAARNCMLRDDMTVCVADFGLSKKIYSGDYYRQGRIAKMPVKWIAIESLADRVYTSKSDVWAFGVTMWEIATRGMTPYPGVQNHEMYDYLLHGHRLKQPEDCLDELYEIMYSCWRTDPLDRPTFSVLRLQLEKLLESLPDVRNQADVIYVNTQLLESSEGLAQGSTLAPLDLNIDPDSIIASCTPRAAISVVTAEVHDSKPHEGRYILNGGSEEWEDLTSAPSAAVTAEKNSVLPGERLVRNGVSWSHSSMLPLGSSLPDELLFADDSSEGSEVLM
Chain of FLT3 (P36888 27-993): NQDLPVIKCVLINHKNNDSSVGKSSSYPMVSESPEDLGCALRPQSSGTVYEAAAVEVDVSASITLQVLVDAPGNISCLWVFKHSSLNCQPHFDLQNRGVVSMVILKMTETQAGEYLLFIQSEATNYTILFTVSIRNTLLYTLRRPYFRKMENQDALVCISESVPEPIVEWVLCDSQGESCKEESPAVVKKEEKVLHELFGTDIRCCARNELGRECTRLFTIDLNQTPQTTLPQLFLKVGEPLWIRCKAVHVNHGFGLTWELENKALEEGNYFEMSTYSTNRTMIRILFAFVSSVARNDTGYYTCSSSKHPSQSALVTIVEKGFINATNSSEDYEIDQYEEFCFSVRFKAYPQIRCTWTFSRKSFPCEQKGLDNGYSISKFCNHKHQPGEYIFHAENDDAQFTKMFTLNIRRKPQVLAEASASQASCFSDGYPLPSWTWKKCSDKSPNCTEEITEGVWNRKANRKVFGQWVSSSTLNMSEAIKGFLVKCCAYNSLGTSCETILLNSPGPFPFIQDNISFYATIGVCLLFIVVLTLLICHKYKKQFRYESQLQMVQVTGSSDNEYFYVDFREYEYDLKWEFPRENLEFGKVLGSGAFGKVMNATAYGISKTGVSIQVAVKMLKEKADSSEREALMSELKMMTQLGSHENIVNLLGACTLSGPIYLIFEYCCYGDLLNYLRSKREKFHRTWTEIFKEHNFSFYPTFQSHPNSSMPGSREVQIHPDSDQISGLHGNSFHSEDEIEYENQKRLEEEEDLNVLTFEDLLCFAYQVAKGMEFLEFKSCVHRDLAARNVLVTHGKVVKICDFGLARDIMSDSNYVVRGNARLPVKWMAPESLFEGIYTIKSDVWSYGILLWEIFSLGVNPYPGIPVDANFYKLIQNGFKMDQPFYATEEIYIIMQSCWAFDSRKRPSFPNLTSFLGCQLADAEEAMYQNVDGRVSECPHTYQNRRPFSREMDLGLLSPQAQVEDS

CCc1nc(C(N)=O)c(Nc2ccc(N3CCC(N4CCN(C)CC4)CC3)c(OC)c2)nc1NC1CCOCC1 [Gilteritinib, gilteritinib]
IC50 (AXL [1]): 0.7 nM | patients achieving some response [2]: 40% | patients exhibiting inhibition of FLT3 phosphorylation [2]: 90% | tolerability [2]: well tolerated

COc1cc2nccc(Oc3ccc(NC(=O)c4cc5c(n(-c6ccccc6)c4=O)CCCC5=O)nc3)c2cc1OC [ONO-7475]
PLK1 protein (PLK1): Little, if any, PLK1 was detected | mice with reduced leukemic burden compared to control (IVIS imaging) (MOLM13 luc/gfp cells; 0.004% ONO-7475 feed, Day 14): three out of five | leukemia infiltration in the liver (H&E) (MOLM13 luc/gfp cells; 0.013% ONO-7475 feed): little, if any, AML cells in the liver; also recorded: minimal presence of MOLM13 cells in the liver | IC50 (MER): 1 nM | CDK1 protein (CDK1): potently suppressed | protection of AML cells by MSC from the inhibitor [3]: abrogated most of this effect | AXL protein (AXL [4]): induced AXL | p-FLT3 (FLT3 phosphorylation; MOLM13): greatly reduced | p-FLT3 (FLT3 phosphorylation; MV4;11): nearly eliminated | p38 phosphorylation (p38 phosphorylation): p38 phosphorylation was reduced | sensitivity to drug (HL60 cells): resistant | reduction of ERK phosphorylation (ERK phosphorylation): ~ 50% | apoptosis (MV4;11 cells [5]): induced apoptosis | reduction of cell viability (MV4;11 cells [5]): > 50% | apoptosis (MOLM13 cells [6]; 10 nM, 48 hours, MOLM13): induced apoptosis | reduction of cell viability (MOLM13 cells [6]; 10 nM, 48 hours, MOLM13): > 50% | cells becoming apoptotic (MOLM13 cells [6]; 10 nM, 72 hours, MOLM13): > 70% | viable cells (MOLM13 cells [6]; 10 nM, 72 hours, MOLM13 monoculture): nearly eliminated all viable MOLM13 cells | viable cell numbers and apoptosis, single agent (MOLM13 cells [6]; ONO-7475 alone (10nM or 50 nM), 48 hours, MOLM13): effective | reduction of CCNB1 mRNA relative to B2M (CCNB1 mRNA): at least 60% | apoptosis (OCI-AML3 cells): did not induce apoptosis | viable cell number (OCI-AML3 cells): slightly reduced | change (i.e., 2-fold) in the level of protein (OCI-AML3): no significant change | suppression of DNA synthesis (MOLM13 cells [7]; 5 nM): > 2 fold | cell cycle status (MOLM13 cells [7]): potently induced G0/G1 arrest | IC50 (FLT3): 147 nM | increase of AXL mRNA relative to B2M (AXL mRNA; 10 nM, MOLM13 and MV4;11): ~ 3.5 fold | increase of AXL mRNA relative to B2M (AXL mRNA; 50 nM, MOLM13): > 6 fold | increase of AXL mRNA relative to B2M (AXL mRNA; 50 nM, MV4;11): > 8 fold | change (i.e., 2-fold) in the level of protein (HL60): no significant change | suppression of MCL-1 (MCL-1; 10 nM, MOLM13): > 80% | reduction of MCL-1 (MCL-1; 100 nM, MV4;11): 50% | viable cells (Trypan blue) [8]: > 95% | Cyclin B1 protein (Cyclin B1): potently suppressed | RB phosphorylation (RB phosphorylation): blocked RB phosphorylation | Proteins increased in MOLM13 cells by ONO-7475 (MOLM13 cells [9]): H2AX (phospho; pS140) | apoptosis (MOLM13 p53 shRNA cells): ~ 20% | reduction of viability (MOLM13 p53 shRNA cells): > 70% | reduction of CDK1 mRNA relative to B2M (CDK1 mRNA): at least 60% | suppression of PLK-1 mRNA compared with MOLM13 (PLK-1 mRNA; 10 nM and 50 nM, MV4;11): more potently suppressed | reduction of PLK-1 mRNA relative to B2M (PLK-1 mRNA; 10 nM): ~ 60% | reduction of PLK-1 mRNA relative to B2M (PLK-1 mRNA; 50 nM): ~ 80% | phosphorylation of S6 (phosphorylation of S6): inhibited the phosphorylation of S6 | suppression of DNA synthesis (MV4;11 cells [10]; 5 nM): > 2 fold | cell cycle status (MV4;11 cells [10]): potently induced G0/G1 arrest | apoptosis [11]: without inducing apoptosis | reduction of viability [11]: ~ 55%

Nc1ccn([C@@H]2O[C@H](CO)[C@@H](O)[C@@H]2O)c(=O)n1 [AraC, Cytarabine, reference compound]
viable cell numbers and apoptosis, single agent (MOLM13 cells [6]; 1 μM AraC alone, 48 hours, MOLM13): effective

Nc1nc(Nc2ccc3c(c2)CC[C@@H](N2CCCC2)CC3)nn1-c1cc2c(nn1)-c1ccccc1CCC2 [BGB324]
sensitisation to a combination of decitabine and vorinostat (resistant cells): could sensitize resistant cells
